Where two headings read alike, the source gives them in different places.
Legend:
[1] = tested on: hormone receptor-positive breast cancer; conditions: cited from earlier work
[2] = Pharmacokinetics, plasma LC-MS/MS, non-compartmental analysis; format: in vivo, human; conditions: AUC0–24 on Days 1 and 18/21 of Cycle 1, 600 mg/day dose
Summary of the method: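 Oral daily dosing at 50–1,200 mg/day. On Cycle 1 Days 1 and 18/21, blood was drawn pre-dose and at 0.5, 1, 2, 4, 6, 8 and 24 h, with further trough days. Parent drug and a metabolite in plasma were measured by validated LC-MS/MS (LLOQ 1.0 ng/mL). Non-compartmental analysis was used. Dose proportionality was fitted as ln(Cmax or AUC0–24) = α + β ln(dose). T1/2,acc came from the accumulation ratio; steady state was judged from troughs.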

Row | metabolite exposure relative to parent drug [2] | SMILES | median progression-free survival ([1]; in combination with fulvestrant) | median progression-free survival ([1]; in combination with letrozole)
1 |  | CC(=O)c1c(C)c2cnc(Nc3ccc(N4CCNCC4)cn3)nc2n(C2CCCC2)c1=O [palbociclib] | improved median progression-free survival | improved median progression-free survival
2 | approximately 10% | CNC(=O)c1cc2cnc(Nc3ccc(N4CCNCC4)cn3)nc2n1C1CCCC1 [LEQ803] |  | 
